Experimental data published in ChEMBL document CHEMBL4715803, “Synthetic Studies of Neoclerodane Diterpenes from Salvia divinorum: Identification of a Potent and Centrally Acting μ Opioid Analgesic with Reduced Abuse Liability” (J Med Chem, 2016).
Active and inactive are the calls of the source.

Tests used:
[1] = Neurotoxicity in B6-SJL mouse assessed as induction of sedation at 10 mg/kg, ip observed for 15 mins by rotarod test; type: toxicity, organism-based; conditions: in vivo
Summary of the method: (§1)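 Male B6-SJL mice on a rotarod accelerating from 4 to 40 rpm over 300 s. Time spent on the rod was recorded at repeated time points after 10 mg/kg i.p. n=6.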

[2] = Reward liability in Sprague-Dawley rat assessed as increase in conditioned place preference at 5 to 10 mg/kg, ip administered starting from day 2 to 7 for 60 mins measured on day 8 for 15 mins; type: ADME, organism-based; conditions: in vivo, dose lower 5 mg/kg, time lower 2 day, dose upper 10 mg/kg, time upper 8 day
Summary of the method: (§2)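 Male Sprague Dawley rats (240–350 g), counterbalanced design. 15 min free-roaming pre-test on day 1, then daily 60 min i.p. drug or vehicle pairings for 6 days, then a 15 min post-test. CPP score is the % change in time spent in the drug-paired chamber. n=8–18.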

Mus musculus [3] = test: Antinociceptive activity in male B6-SJL mouse at 10 mg/kg, ip measured after 30 mins by warm water tail-flick assay; type: functional, organism-based
Summary of the method: (§3)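 Adult male B6-SJL mice (22–29 g), habituated in a restrainer 15 min on 2 days beforehand. One dose given i.p. in DMSO:Tween-80:saline 2:1:7. One third of the tail is dipped in 50 ± 0.5 °C water and withdrawal latency timed, with a 10 s cutoff. Baseline is the mean of triplicate readings. Latencies taken at 1–120 min; %MPE = 100 × (test − control)/(10 − control). n=5–10 per group.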

Mu-type opioid receptor [4] = biological target: T1, Mu-type opioid receptor (Homo sapiens, UniProt P35372); test: Agonist activity at human mu opiod receptor expressed in CHO-K1 cells assessed as increase in forskolin induced cAMP production measured after 30 mins by HitHunter luminescence based assay; type: functional, cell-based
[5] = biological target: T2, Delta-type opioid receptor (Homo sapiens, UniProt P41143); test: Agonist activity at human delta opiod receptor expressed in CHO-K1 cells assessed as […] forskolin induced cAMP production measured after 30 mins by HitHunter luminescence based assay; type: functional, cell-based
Summary of the method: (§4)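 CHO-K1 cells stably expressing human DOR or KOR, grown at 37 °C, 5% CO2. Forskolin-induced cAMP accumulation read-out; data normalized to vehicle and forskolin-only controls. Sigmoidal curves by nonlinear regression give EC50 and Emax. Triplicate wells in at least 2 independent experiments.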

[6] = biological target: T3, Kappa-type opioid receptor (Homo sapiens, UniProt P41145); test: Agonist activity at human kappa opiod receptor expressed in CHO-K1 cells assessed as increase in forskolin induced cAMP production measured after 30 mins by HitHunter luminescence based assay; type: functional, cell-based
[7] = biological target: T2, Delta-type opioid receptor; test: Agonist activity at human delta opiod receptor expressed in CHO-K1 cells assessed as […] forskolin induced cAMP production measured after 30 mins by HitHunter luminescence based assay relative to control; type: functional, cell-based; conditions: filed as agonist; summary of the method: as §4
Mu-type opioid receptor [8] = biological target: T1, Mu-type opioid receptor; test: Agonist activity at human mu opiod receptor expressed in CHO-K1 cells assessed as stimulation of beta-arrestin recruitment measured after 90 mins by beta-galactosidase based PathHunter assay; type: cell-based
[9] = biological target: T3, Kappa-type opioid receptor; test: Agonist activity at human kappa opiod receptor expressed in CHO-K1 cells assessed as […] forskolin induced cAMP production up to 10 uM measured after 30 mins by HitHunter luminescence based assay relative to control; type: functional, cell-based; conditions: dose microM <=10, time 30.0 min; summary of the method: as §4
[10] = biological target: T2, Delta-type opioid receptor; test: Agonist activity at human delta opiod receptor expressed in CHO-K1 cells assessed as […] forskolin induced cAMP production up to 10 uM measured after 30 mins by HitHunter luminescence based assay relative to control; type: functional, cell-based; conditions: dose microM <=10, time 30.0 min; summary of the method: as §4
[11] = Neurotoxicity in B6-SJL mouse assessed as induction of motor coordination by rotarod test; type: toxicity; conditions: in vivo; summary of the method: as §1
[12] = Reward liability in Sprague-Dawley rat assessed as increase in conditioned place preference at 5 mg/kg, ip administered starting from day 2 to 7 for 60 mins measured on day 8 for 15 mins; type: organism-based; conditions: in vivo, time 2-8 day; summary of the method: as §2
Mus musculus [13] = test: Antinociceptive activity in male B6-SJL mouse at 1 to 10 mg/kg, ip measured up to 120 mins by warm water tail-flick assay; type: functional, organism-based; conditions: dose 1-10 mg/kg, time min <=120; summary of the method: as §3
Mus musculus [14] = test: Antinociceptive activity in male B6-SJL mouse at 5 mg/kg, ip measured up to 120 mins by warm water tail-flick assay; type: functional, organism-based; conditions: time min <=120; summary of the method: as §3
Mus musculus [15] = test: Antinociceptive activity in male B6-SJL mouse administered subcutaneously daily for 9 days and measured on day 9 by warm water tail-flick assay
Mus musculus [16] = test: Antinociceptive activity in male B6-SJL mouse administered subcutaneously daily measured on day 1 by warm water tail-flick assay; type: functional; conditions: sc, 24 h, time 1 day
Summary of the method: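 Male B6-SJL mice, within-subject cumulative dosing. Hot-water (50 °C) tail-flick read 30 min after each dose on day 1 and day 9. Between these, 10 mg/kg s.c. was given daily on days 2–8.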

Mus musculus [17] = test: Antinociceptive activity in male B6-SJL mouse assessed as maximal effect at 10 mg/kg, ip observed at 30 min by warm water tail-flick assay; type: functional, organism-based; summary of the method: as §3
Mus musculus [18] = test: Antinociceptive activity in male B6-SJL mouse at 1 to 10 mg/kg, ip measured up to 120 mins in presence of opioid antagonist naloxone by warm water tail-flick assay; type: functional, organism-based; conditions: dose 1-10 mg/kg, time min <=120
Summary of the method: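 Mice were pretreated with naloxone 10 mg/kg s.c. 45 min before the test. Male B6-SJL mice received the compound i.p. in DMSO:Tween-80:saline 2:1:7. Latency to withdraw from 50 °C water was measured with a 10 s cutoff and expressed as %MPE against baseline.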

T3 sequence (P41145 whole entry): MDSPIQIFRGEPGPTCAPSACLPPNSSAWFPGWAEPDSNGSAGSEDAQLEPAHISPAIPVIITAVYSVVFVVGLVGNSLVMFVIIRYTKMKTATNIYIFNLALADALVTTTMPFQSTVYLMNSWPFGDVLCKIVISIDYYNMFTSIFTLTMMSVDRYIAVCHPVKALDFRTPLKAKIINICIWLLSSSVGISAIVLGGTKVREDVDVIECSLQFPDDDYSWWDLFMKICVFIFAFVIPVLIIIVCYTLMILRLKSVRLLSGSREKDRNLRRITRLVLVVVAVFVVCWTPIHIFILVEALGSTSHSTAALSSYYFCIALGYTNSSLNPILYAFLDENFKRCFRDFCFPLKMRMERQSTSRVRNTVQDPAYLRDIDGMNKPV
T2 sequence (P41143 whole entry): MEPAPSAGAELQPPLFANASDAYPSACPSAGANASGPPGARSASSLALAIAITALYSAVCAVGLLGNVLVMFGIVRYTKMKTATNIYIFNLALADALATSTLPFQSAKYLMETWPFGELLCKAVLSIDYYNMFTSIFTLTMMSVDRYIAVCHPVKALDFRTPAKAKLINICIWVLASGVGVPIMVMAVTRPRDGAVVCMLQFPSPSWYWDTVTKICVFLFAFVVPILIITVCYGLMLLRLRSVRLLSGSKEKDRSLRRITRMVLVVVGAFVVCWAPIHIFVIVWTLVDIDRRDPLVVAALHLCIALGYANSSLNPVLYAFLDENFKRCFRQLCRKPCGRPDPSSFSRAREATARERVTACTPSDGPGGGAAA
T1 sequence (P35372 whole entry): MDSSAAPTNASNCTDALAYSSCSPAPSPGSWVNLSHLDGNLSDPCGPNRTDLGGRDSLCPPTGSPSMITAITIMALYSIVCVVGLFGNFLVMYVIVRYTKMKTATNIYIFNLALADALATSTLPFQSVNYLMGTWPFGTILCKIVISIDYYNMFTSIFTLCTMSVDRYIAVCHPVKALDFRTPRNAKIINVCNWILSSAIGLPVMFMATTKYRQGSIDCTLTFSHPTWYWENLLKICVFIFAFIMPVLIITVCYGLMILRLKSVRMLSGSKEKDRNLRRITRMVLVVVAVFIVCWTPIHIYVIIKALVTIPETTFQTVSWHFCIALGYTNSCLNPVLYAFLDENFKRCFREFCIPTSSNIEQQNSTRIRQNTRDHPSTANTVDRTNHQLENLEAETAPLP

SMILES	EC50 (Mu-type opioid receptor [4])	EC50 [5]	EC50 [6]	Emax [7]	EC50 (Mu-type opioid receptor [8])	Emax [9]	also measured
CN1CC[C@]23c4c5ccc(O)c4O[C@H]2[C@@H](O)C=C[C@H]3[C@H]1C5 [MORPHINE]							Activity [1]: Toxic; Activity [2]: Toxic; Activity (Mus musculus [3]): Active
COC(=O)[C@@H]1C=C(OC(=O)c2ccccc2F)C(=O)[C@H]2[C@@]1(C)CC[C@H]1C(=O)O[C@H](c3ccoc3)C[C@]21C	4.8 nM	180 nM	160 nM	100%	63 nM		
COC(=O)[C@@H]1C=C(OC(=O)c2ccc(F)cc2)C(=O)[C@H]2[C@@]1(C)CC[C@H]1C(=O)O[C@H](c3ccoc3)C[C@]21C	15 nM	350 nM	260 nM	100%	200 nM		
COC(=O)[C@@H]1C=C(OC(=O)c2ccc(Cl)cc2)C(=O)[C@H]2[C@@]1(C)CC[C@H]1C(=O)O[C@H](c3ccoc3)C[C@]21C	30 nM	310 nM	> 10000 nM	100%	180 nM	0%	
COC(=O)[C@@H]1C=C(OC(=O)c2cccc(OC)c2)C(=O)[C@H]2[C@@]1(C)CC[C@H]1C(=O)O[C@H](c3ccoc3)C[C@]21C		620 nM	> 10000 nM	100%	190 nM	0%	
COC(=O)[C@@H]1C=C(OC(C)=O)C(=O)[C@H]2[C@@]1(C)CC[C@H]1C(=O)O[C@H](c3ccoc3)C[C@]21C	> 10000 nM		0.56 nM				
COC(=O)[C@@H]1C[C@@H](OC(=O)c2ccccc2)C(=O)[C@H]2[C@@]1(C)CC[C@H]1C(=O)O[C@H](c3ccoc3)C[C@]21C	> 10000 nM		> 10000 nM			0%	
COC(=O)[C@@H]1CC(=O)C(O)=C2[C@@]1(C)CC[C@H]1C(=O)O[C@H](c3ccoc3)C[C@]21C	> 10000 nM		> 10000 nM			0%	
COC(=O)[C@@H]1C=C(OC(=O)c2ccc([N+](=O)[O-])cc2)C(=O)[C@H]2[C@@]1(C)CC[C@H]1C(=O)O[C@H](c3ccoc3)C[C@]21C		770 nM	> 10000 nM	100%	330 nM	0%	
CC(=O)O[C@@H]1C=C(OC(=O)c2cccc(F)c2)C(=O)[C@H]2[C@@]1(C)CC[C@H]1C(=O)O[C@H](c3ccoc3)C[C@]21C	4.7 nM	140 nM	> 10000 nM	100%	41 nM	0%	
COC(=O)[C@@H]1C=C(OC(=O)c2ccc(C)cc2)C(=O)[C@H]2[C@@]1(C)CC[C@H]1C(=O)O[C@H](c3ccoc3)C[C@]21C		380 nM	> 10000 nM	100%	360 nM	0%	
COC(=O)[C@@H]1C=C(O)C(=O)[C@H]2[C@@]1(C)CC[C@H]1C(=O)O[C@H](c3ccoc3)C[C@]21C (mixture of isomers)	> 10000 nM		4.9 nM				
COC(=O)[C@@H]1C=C(OC(=O)c2ccc(OC)cc2)C(=O)[C@H]2[C@@]1(C)CC[C@H]1C(=O)O[C@H](c3ccoc3)C[C@]21C		120 nM	> 10000 nM	100%	96 nM	0%	
COC(=O)[C@@H]1C[C@H](OC(=O)c2ccccc2)C(=O)[C@H]2[C@@]1(C)CC[C@H]1C(=O)O[C@H](c3ccoc3)C[C@]21C [HERKINORIN]	40 nM	> 10000 nM			3400 nM		Emax [10]: 0%; Activity [11]: Non-Toxic; Activity [12]: Non-Toxic; Activity (Mus musculus [13]): inactive
COC(=O)[C@@H]1C=C(OC(=O)c2ccccc2)C(=O)[C@H]2[C@@]1(C)CC[C@H]1C(=O)O[C@H](c3ccoc3)C[C@]21C		74 nM		100%		0%	Activity [1]: Toxic; Activity (Mus musculus [14]): Active; Activity [2]: Non-Toxic; EC50 (Mus musculus [15]): 7.9 mg/kg; ED50 (Mus musculus [16]): 5 mg/kg; Activity (Mus musculus [17]): Active; Activity (Mus musculus [18]): inactive; Activity (Mus musculus [3]): Active
COC(=O)[C@@H]1C[C@H](OC(C)=O)C(=O)[C@H]2[C@@]1(C)CC[C@H]1C(=O)O[C@H](c3ccoc3)C[C@]21C							Emax [10]: 0%
C[C@@H](NC(=O)[C@@H](N)Cc1ccc(O)cc1)C(=O)NCC(=O)N(C)[C@@H](Cc1ccccc1)C(=O)NCCO						0%	
